# Active and inactive are the calls of the source. No cut-off for these calls is given here.
# What was measured:
# Staphylococcus aureus [1] = assay: Antibacterial activity against vancomycin/methicillin-susceptible Staphylococcus aureus Newman […] after 24 hrs by broth microdilution method; assay type: functional
# Summary of the method: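 Broth microdilution in cation-adjusted Mueller-Hinton II broth. […] Each well received ~10^5 CFU of exponential-phase bacteria and was incubated at 37 °C for 24 h. MIC was taken as the lowest concentration giving complete growth inhibition, interpreted per CLSI.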
# Staphylococcus aureus [2] = assay: Antibacterial activity against healthcare-associated methicillin-resistant/vancomycin-intermediate Staphylococcus aureus Mu50 after 24 hrs by broth microdilution method; assay type: functional; details: Mu50, 24 h
# Summary of the method: (§1)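 Broth microdilution in cation-adjusted Mueller-Hinton II broth. DMSO stocks were diluted in broth and twofold serially from 128 to 0.0625 μg/mL or lower. Each well was inoculated with ~10^5 CFU of exponential-phase bacteria and incubated at 37 °C for 24 h. MIC was the lowest concentration giving complete growth inhibition, read per CLSI. Growth controls contained broth plus DMSO.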
# Staphylococcus aureus [3] = assay: Potency index, ratio of telavancin MIC90 to test compound MIC90 for vancomycin/methicillin-susceptible Staphylococcus aureus Newman […]; assay type: functional
# Enterococcus faecium [4] = assay: Antibacterial activity against glycopeptide-resistant Enterococcus faecium Efm-HS-0649 vanA after 24 hrs by broth microdilution method; assay type: functional; details: Efm-HS-0649, 24 h; summary of the method: as §1
# Enterococcus faecium [5] = assay: Antibacterial activity against glycopeptide-resistant Enterococcus faecium Efm-HS-06188 vanA after 24 hrs by broth microdilution method; assay type: functional; details: Efm-HS-06188, 24 h; summary of the method: as §1
# Enterococcus faecium [6] = assay: Antibacterial activity against glycopeptide-resistant Enterococcus faecium Efm-HS-0847 vanM after 24 hrs by broth microdilution method; assay type: functional; details: Efm-HS-0847, 24 h; summary of the method: as §1
# Enterococcus faecium [7] = assay: Antibacterial activity against glycopeptide-resistant Enterococcus faecium Efm-HS-08257 vanM after 24 hrs by broth microdilution method; assay type: functional; details: Efm-HS-08257, 24 h; summary of the method: as §1
# Enterococcus faecium [8] = assay: Antibacterial activity against glycopeptide-resistant Enterococcus faecium Efm-HS-vb01 vanB after 24 hrs by broth microdilution method; assay type: functional; details: Efm-HS-vb01, 24 h; summary of the method: as §1
# [9] = Half life in CD1 mouse at 5 mg/kg, iv; assay type: ADME, organism-based; details: in vivo
# Summary of the method: (§2)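 Fasted male CD-1 mice (18−22 g), 5 mg/kg single dose into the tail vein, 6 per group. Blood sampled at 0.25, 0.75, 2, 4, 8 and 24 h and analysed by UPLC-MS/MS. T1/2, AUClast, AUCINF_obs, CL_obs, MRTINF_obs and VSS_obs were calculated for each animal from its time−concentration curve.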
# [10] = AUClast in CD1 mouse at 5 mg/kg, iv; assay type: ADME, organism-based; design: dose 5 mg/kg, route intravenous, time 0 - last; details: in vivo; summary of the method: as §2
# [11] = AUC (infinity) in CD1 mouse at 5 mg/kg, iv; assay type: ADME, organism-based; design: dose 5 mg/kg, route intravenous, time infinity; details: in vivo; summary of the method: as §2
# [12] = Clearance in CD1 mouse at 5 mg/kg, iv; assay type: ADME, organism-based; details: in vivo; summary of the method: as §2
# [13] = MRT (infinity) in CD1 mouse at 5 mg/kg, iv; assay type: ADME, organism-based; details: in vivo; summary of the method: as §2
# [14] = Volume of distribution at steady state in CD1 mouse at 5 mg/kg, iv; assay type: ADME, organism-based; details: in vivo, read-out: Vdss
# Summary of the method: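 Fasted male CD-1 mice (18−22 g), 5 mg/kg single dose into the tail vein, 6 per group. T1/2, AUClast, AUCINF_obs, CL_obs, MRTINF_obs and VSS_obs were calculated for each animal from its time−concentration curve.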
# Blood = assay: Drug uptake in CD1 mouse blood at 5 mg/kg, iv; assay type: ADME, organism-based; details: in vivo; summary of the method: as §2
# Staphylococcus aureus [15] = assay: Antibacterial activity against methicillin-resistant Staphylococcus aureus USA300 LAC infected in BALB/c mouse assessed as increase in mouse survival rate at 7 mg/kg, ip administered as single dose after 10 days relative to control; assay type: functional, organism-based
# Summary of the method: (§3)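 Female BALB/c mice, 6−8 weeks old, were anesthetized with pentobarbital and infected retro-orbitally with ~2.35 × 10^8 CFU of exponential-phase USA300 LAC, 15 per group. A single 7 mg/kg ip dose was given 1 h after infection. Deaths were recorded daily to build survival curves.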
# L02 = assay: Cytotoxicity against human HL7702 cells assessed as decrease in cell viability at 10 to 100 uM after 72 hrs by CCK8 assay; assay type: cell-based; details: l02, 72 h
# Summary of the method: (§4)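 HK-2 and HL-7702 cells were seeded at ~5000 cells/well, incubated overnight, then exposed to compound at final 10, 50 and 100 μM for 72 h. CCK-8 was added for 1.5 h at 37 °C and OD450 read. Viability was OD treated / OD untreated × 100, with triplicates.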
# HK-2 = assay: Cytotoxicity against human HK2 cells assessed as decrease in cell viability at 10 to 100 uM after 72 hrs by CCK8 assay; assay type: cell-based; details: hk-2, 72 h; summary of the method: as §4
# Staphylococcus aureus [16] = assay: Antibacterial activity against methicillin-resistant Staphylococcus aureus USA300 LAC infected in BALB/c mouse assessed as mouse survival rate at 7 mg/kg, ip administered as single dose measured after 10 days relative to control; assay type: functional; details: for survival at 7 mg/kg: 240 h; summary of the method: as §3
# Staphylococcus aureus [17] = assay: Antibacterial activity against healthcare-associated methicillin-resistant/vancomycin-intermediate Staphylococcus aureus Mu50 infected in BALB/c mouse assessed as decrease in liver CFU levels at 7 mg/kg, ip administered twice in 24 hrs interval measured after 5 days; assay type: functional, organism-based
# Summary of the method: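 Female BALB/c mice, 6−8 weeks old, were anesthetized with pentobarbital and infected retro-orbitally with ~3.8 × 10^8 CFU of exponential-phase Mu50, 12 per group. Treatment started 1 h post-infection: 7 mg/kg ip in sterile water, two doses 24 h apart. At day 5 mice were euthanized and liver homogenates plated on TSA for CFU counts. Groups were compared by two-tailed Mann−Whitney test.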
# Enterococcus faecium [18] = assay: Potency index, ratio of telavancin MIC90 to test compound MIC90 for glycopeptide-resistant Enterococcus faecium Efm-HS-vb01 vanB; assay type: functional
# Enterococcus faecium [19] = assay: Potency index, ratio of oritavancin MIC90 to test compound MIC90 for glycopeptide-resistant Enterococcus faecium Efm-HS-vb01 vanB; assay type: functional
SMILES,MIC90 (Staphylococcus aureus [1]),MIC90 (Staphylococcus aureus [2]),Ratio (Staphylococcus aureus [3]),MIC (Enterococcus faecium [4]),MIC (Enterococcus faecium [5]),MIC (Enterococcus faecium [6]),MIC (Enterococcus faecium [7]),MIC (Enterococcus faecium [8]),half-life [9],AUC(0-t) [10],AUC(0-inf) [11],clearance [12],MRT inf [13],Vd [14],Drug uptake (Blood),Activity (Staphylococcus aureus [15]),Activity (L02),Activity (HK-2),Activity (Staphylococcus aureus [17]),also measured
CN[C@H](CC(C)C)C(=O)N[C@H]1C(=O)N[C@@H](CC(N)=O)C(=O)N[C@H]2C(=O)N[C@H]3C(=O)N[C@H](C(=O)N[C@H](C(=O)O)c4cc(O)c(CNCCCNC(=O)[C@H](O)[C@@H](O)[C@H](O)[C@H](O)CO)c(O)c4-c4cc3ccc4O)[C@H](O)c3ccc(c(Cl)c3)Oc3cc2cc(c3O[C@@H]2O[C@H](CO)[C@@H](O)[C@H](O)[C@H]2O[C@H]2C[C@](C)(NCc3ccc(-c4ccc(C(F)(F)F)cc4)cc3)[C@H](O)[C@H](C)O2)Oc2ccc(cc2Cl)[C@H]1O,0.06 µg/mL,0.25 µg/mL,8 - 16,2 µg/mL,1 µg/mL,8 µg/mL,4 µg/mL,0.5 µg/mL,3.72 h,10700 ng·h/mL,13400 ng·h/mL,6.4 mL/min/kg,4.79 h,1.83 L/kg,> 1 µg/mL,Active,–,–,–,–
CN[C@H](CC(C)C)C(=O)N[C@H]1C(=O)N[C@@H](CC(N)=O)C(=O)N[C@H]2C(=O)N[C@H]3C(=O)N[C@H](C(=O)N[C@H](C(=O)O)c4cc(O)c(CNCCO[C@@H]5O[C@H](CO)[C@H](O)[C@H](O)[C@H]5O)c(O)c4-c4cc3ccc4O)[C@H](O)c3ccc(c(Cl)c3)Oc3cc2cc(c3O[C@@H]2O[C@H](CO)[C@@H](O)[C@H](O)[C@H]2O[C@H]2C[C@](C)(NCc3ccc(-c4ccc(Cl)cc4)cc3)[C@H](O)[C@H](C)O2)Oc2ccc(cc2Cl)[C@H]1O,0.06 µg/mL,0.25 µg/mL,–,4 µg/mL,2 µg/mL,16 µg/mL,4 µg/mL,0.12 µg/mL,–,–,–,–,–,–,–,–,Non-Toxic,Non-Toxic,–,–
CCCCCCCCCCNCCN[C@@]1(C)C[C@H](O[C@H]2[C@H](Oc3c4cc5cc3Oc3ccc(cc3Cl)[C@@H](O)[C@@H](NC(=O)[C@@H](CC(C)C)NC)C(=O)N[C@@H](CC(N)=O)C(=O)N[C@H]5C(=O)N[C@H]3C(=O)N[C@H](C(=O)N[C@H](C(=O)O)c5cc(O)c(CNCP(=O)(O)O)c(O)c5-c5cc3ccc5O)[C@H](O)c3ccc(c(Cl)c3)O4)O[C@H](CO)[C@@H](O)[C@@H]2O)O[C@@H](C)[C@H]1O [TELAVANCIN],0.25 µg/mL,1 µg/mL,–,4 µg/mL,8 µg/mL,4 µg/mL,0.12 µg/mL,1 µg/mL,–,–,–,5.1 mL/min/kg,–,–,–,–,Toxic,Non-Toxic,Active,Activity (Staphylococcus aureus [16]): Active
CN[C@H](CC(C)C)C(=O)N[C@H]1C(=O)N[C@@H](CC(N)=O)C(=O)N[C@H]2C(=O)N[C@H]3C(=O)N[C@H](C(=O)N[C@H](C(=O)O)c4cc(O)cc(O)c4-c4cc3ccc4O)[C@H](O)c3ccc(c(Cl)c3)Oc3cc2cc(c3O[C@@H]2O[C@H](CO)[C@@H](O)[C@H](O)[C@H]2O[C@H]2C[C@](C)(N)[C@H](O)[C@H](C)O2)Oc2ccc(cc2Cl)[C@H]1O [VANCOMYCIN],2 µg/mL,8 µg/mL,–,> 128 µg/mL,> 128 µg/mL,> 128 µg/mL,> 128 µg/mL,64 µg/mL,–,–,–,68.7 mL/min/kg,–,3.08 L/kg,–,–,Toxic,Toxic,inactive,survival at 7 mg/kg (Staphylococcus aureus [16]): 6.67%
CN[C@H](CC(C)C)C(=O)N[C@H]1C(=O)N[C@@H](CC(N)=O)C(=O)N[C@H]2C(=O)N[C@H]3C(=O)N[C@H](C(=O)N[C@H](C(=O)O)c4cc(O)c(CN[C@H]5C(O)O[C@H](CO)[C@H](O)[C@@H]5O)c(O)c4-c4cc3ccc4O)[C@H](O)c3ccc(c(Cl)c3)Oc3cc2cc(c3O[C@@H]2O[C@H](CO)[C@@H](O)[C@H](O)[C@H]2O[C@H]2C[C@](C)(NCc3ccc(-c4ccc(C(F)(F)F)cc4)cc3)[C@H](O)[C@H](C)O2)Oc2ccc(cc2Cl)[C@H]1O (stereo partly drawn),0.015 µg/mL,0.12 µg/mL,8 - 16,1 µg/mL,1 µg/mL,4 µg/mL,2 µg/mL,≤ 0.06 µg/mL,3.45 h,20100 ng·h/mL,24300 ng·h/mL,3.45 mL/min/kg,4.41 h,0.9 L/kg,> 1 µg/mL,Active,–,–,–,Ratio (Enterococcus faecium [18]): 16; Ratio (Enterococcus faecium [19]): 4
CN[C@H](CC(C)C)C(=O)N[C@H]1C(=O)N[C@@H](CC(N)=O)C(=O)N[C@H]2C(=O)N[C@H]3C(=O)N[C@H](C(=O)N[C@H](C(=O)O)c4cc(O)c(CNCCO)c(O)c4-c4cc3ccc4O)[C@H](O)c3ccc(c(Cl)c3)Oc3cc2cc(c3O[C@@H]2O[C@H](CO)[C@@H](O)[C@H](O)[C@H]2O[C@H]2C[C@](C)(NCc3ccc(-c4ccc(C(F)(F)F)cc4)cc3)[C@H](O)[C@H](C)O2)Oc2ccc(cc2Cl)[C@H]1O,0.015 µg/mL,0.12 µg/mL,–,1 µg/mL,1 µg/mL,4 µg/mL,2 µg/mL,≤ 0.06 µg/mL,–,–,–,–,–,–,–,Active,–,–,–,–
CN[C@H](CC(C)C)C(=O)N[C@H]1C(=O)N[C@@H](CC(N)=O)C(=O)N[C@H]2C(=O)N[C@H]3C(=O)N[C@H](C(=O)N[C@H](C(=O)O)c4cc(O)c(CN[C@H]5C(O)O[C@H](CO)[C@H](O)[C@@H]5O)c(O)c4-c4cc3ccc4O)[C@H](O)c3ccc(c(Cl)c3)Oc3cc2cc(c3O[C@@H]2O[C@H](CO)[C@@H](O)[C@H](O)[C@H]2O[C@H]2C[C@](C)(NCc3ccc(-c4ccc(Cl)cc4)cc3)[C@H](O)[C@H](C)O2)Oc2ccc(cc2Cl)[C@H]1O (stereo partly drawn),0.03 µg/mL,0.12 µg/mL,8 - 16,2 µg/mL,2 µg/mL,8 µg/mL,4 µg/mL,0.25 µg/mL,3.81 h,12100 ng·h/mL,12200 ng·h/mL,7 mL/min/kg,4.18 h,1.75 L/kg,> 1 µg/mL,–,–,–,Active,survival at 7 mg/kg (Staphylococcus aureus [16]): 93.3%

# From ChEMBL document CHEMBL4052823, “Extra Sugar on Vancomycin: New Analogues for Combating Multidrug-Resistant Staphylococcus aureus and Vancomycin-Resistant Enterococci” (J Med Chem, 2018)
